Screening data from PubChem BioAssay.
CAL PDZ FP-1: blocks peptide binding to human CAL PDZ domain; purified CAL PDZ, TMR-peptide fluorescence polarization, 1 h; 330,000 tested, 0.02% active; Q9HD26; inhibition, % at 20 µM;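 active = highest replicate inhibition of at least 40%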;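 note: plate controls were DMSO neutral control wells for no effect and unlabeled competitor peptide control wells for full effect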
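Material – purified CerCALP PDZ construct · Detection – FP readout, S and P plane fluorescence · Measure – percent inhibition from loss of millipolarization · Controls – unlabelled peptide for full inhibition, DMSO wells as neutral · Probe or stimulus – TMR-labelled reporter peptide T*-PRC34 bound in PDZ groove · Times – 1 h at RT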
ARNT TACC3 PPI: disruptors of human ARNT/TACC3 interaction; AlphaScreen His-ARNT PAS-B/GST-TACC3 binding, luminescence; TACC3 fragment carries E629A point mutation; inhibition, % at 9.99 µM; 390,000 tested, 0.66% active;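 active = mean inhibition of replicates at least 50% and at least half of replicates each reaching 50%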;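 note: 0% = complete ARNT plus TACC3 wells and 100% = ARNT alone without TACC3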
DDE Tn6 FP inh: disrupts Tn6 cyclic peptide binding to fibrin D-Dimer-E complex. inhibition, % at 8.3 µM. P02675. Fibrin DD(E) TRITC-Tn6 fluorescence polarization displacement. 370,000 tested, 0.21% active;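 active = inhibition above a per-campaign cutoff: mean of compounds within control limits plus 3 SD, cut at about 15% in these data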;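 note: 0% = median of all compound wells on the plate and 100% = blocking peptide control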
Target sequence (P02675 whole entry, looked up): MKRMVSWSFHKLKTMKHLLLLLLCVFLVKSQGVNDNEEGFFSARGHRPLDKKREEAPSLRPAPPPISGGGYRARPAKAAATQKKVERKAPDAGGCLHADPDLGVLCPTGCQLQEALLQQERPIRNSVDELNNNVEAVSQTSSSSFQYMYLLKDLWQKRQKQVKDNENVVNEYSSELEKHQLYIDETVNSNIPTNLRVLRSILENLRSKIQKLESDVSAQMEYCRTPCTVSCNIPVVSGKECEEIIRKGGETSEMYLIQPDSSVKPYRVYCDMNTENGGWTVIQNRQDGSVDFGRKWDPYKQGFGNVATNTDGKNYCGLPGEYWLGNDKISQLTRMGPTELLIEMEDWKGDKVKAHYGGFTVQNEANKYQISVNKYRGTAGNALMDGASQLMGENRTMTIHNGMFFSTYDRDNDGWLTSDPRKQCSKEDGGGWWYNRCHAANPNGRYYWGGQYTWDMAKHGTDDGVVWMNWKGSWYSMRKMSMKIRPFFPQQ
CAL PDZ FP-2: blocks peptide binding to the human CAL PDZ domain; Q9HD26; purified CAL PDZ, TMR-peptide fluorescence polarization, 1 h; inhibition, % at 24.9 µM; 300,000 tested, 0.92% active; AID 602252;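 active = mean inhibition of at least 30% with at least half of replicates also reaching 30%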;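 note: 0% = DMSO neutral control and 100% = excess unlabeled competitor peptide PRC23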
Tn7 DDE FP: inhibitors of Tn7 peptide binding to human fibrin DD(E); P02675; FP displacement of FITC-Tn7 peptide from fibrin DD(E); 0% = median of compound wells per plate; inhibition, % at 8.3 µM; 370,000 tested, 0.13% active; AID 720508;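 active = inhibition above the mean of compounds falling within the control limits plus 3 SD of them, cut at about 14% in these data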;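 note: 0% = plate median of compound wells and 100% = 10 µM Aha-Tn7 peptide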
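system = human fibrin DD(E) protein | quantity = DD(E) 2 µM final | medium = Tris/NaCl/CaCl2 buffer, pH 7.8 | also added = labelled Tn7 tracer, 0.1 µM | compound dosing = single point at 8.3 µM | timing = compound with protein 10 min, then 3 h after probe, room temperature | signal = FP measurement | benchmarks = Aha-Tn7 high control | repeats = one replicate per compound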
GRK2 aptamer HTS: human GRK2 inhibition via aptamer displacement; bead flow cytometry, FAM-aptamer displacement from GRK2; inhibition of aptamer binding, % at 10 µM; 330,000 tested, 0.59% active;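 active = inhibition of aptamer binding above 40%, roughly 3 SD of noise, on plates passing a quality check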;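 note: median bead fluorescence of bound FAM aptamer so fluorescent compounds give negative values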
DDE Tn7 confirm: DD(E)-Tn7 binding inhibition, FP confirmation | shares compounds with Tn7 DDE FP | FP displacement of TRITC-Tn7 peptide from DD(E); 0% set at plate's compound-well median | inhibition, % at 8.3 µM | 460 tested, 5% active | AID 720628;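 active = inhibition above the campaign cutoff, the mean of compounds within control limits plus 3 SD, cut at about 14% in these data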;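 note: 100% = median FP of high control wells holding Aha-Tn7 inhibitor peptide; displacers lower polarization since freed probe rises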
Tn7 DDE ctr: counter-screen for inhibitors of Tn7 peptide binding to fibrin DD(E); TRITC-Tn7 probe displacement, fluorescence polarization; 460 tested, 3% active; shares compounds with Tn7 DDE FP; AID 720633; inhibition, % at 8.3 µM;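 active = inhibition above the cutoff, the mean of compounds lying between the control bounds plus 3 SD of those compounds, cut at about 17% in these data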;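 note: 0% = median of compound sample wells and 100% = excess unlabeled Aha-Tn7 peptide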
Starred values were filed as active, the others as inactive; . = no result shown. The list is not random: actives were taken first. Their share in the collection is about 1.8%.

SMILES	CAL PDZ FP-1	ARNT TACC3 PPI	DDE Tn6 FP inh	CAL PDZ FP-2	Tn7 DDE FP	GRK2 aptamer HTS	DDE Tn7 confirm	Tn7 DDE ctr
COC(=O)c1c(N2C(=O)[C@H]3[C@@H](C2=O)[C@]2(C(=O)Nc4c2ccc(C)c4C)N2CCC[C@@H]32)sc(C)c1C	-1	0	-3	1	1	2	.	.
NC(=O)C1CCN(C(=S)NCc2ccc3c(c2)OCO3)CC1	-3	.	8	0	15*	0	0	-4
O=C(Nc1ccc(C(F)(F)F)cc1)N[C@@H]1CC[C@@H](CCn2cc(C3(O)CCCC3)nn2)O[C@@H]1CO	.	11	.	.	.	.	.	.
CC(C)(C)OC(=O)C(Oc1ccccc1[N+](=O)[O-])C(=O)OC(C)(C)C	.	.	11	.	19*	.	1	11
Cc1c(/C=N/NC(=O)c2cccnc2)c2ccccn2c1C(=O)c1ccc(F)cc1	.	.	.	.	.	0	.	.
CC1CCN(CC(O)COCCC23CC4CC(CC(C4)C2)C3)CC1 (stereo not drawn)	0	4	2	1	15*	0	4	-7
Cc1cc(C(=O)NNC(=O)Nc2cccc(C(F)(F)F)c2)no1	0	.	-4	-3	1	0	.	.
O=C(COC(=O)/C=C/c1ccco1)Nc1ccccc1	-1	0	8	-2	1	14	.	.
CC(=O)c1nc(N2C(=O)CC(Cc3cccc(C)c3)C2=O)sc1C (stereo not drawn)	-2	-5	-6	-2	16*	2	2	2
CC(=O)N(C)C[C@H]1Oc2cc(C#CC(C)C)ccc2S(=O)(=O)N([C@@H](C)CO)C[C@H]1C	.	-16	.	.	.	.	.	.
CN1C(=O)c2cc(NS(=O)(=O)c3ccccc3Cl)ccc2OC[C@H]2O[C@@H](CC(=O)O)CC[C@H]21	.	0	.	.	.	.	.	.
COc1ccc(NS(=O)(=O)c2ccc3c(c2)NC(=O)C(C)S3)cc1 (stereo not drawn)	-2	4	-9	-4	14*	4	-2	-7
Oc1c(C(c2cccs2)N2CCN(c3ccccc3)CC2)ccc2cccnc12 (stereo not drawn)	.	.	.	.	.	0	.	.
CCC(=O)c1ccc(OCC(=O)OCC(=O)NCC2CCCO2)cc1 (stereo not drawn)	1	.	4	2	-5	0	.	.
O=C(O)C1CC=CCC1C(=O)Nc1ccccc1 (stereo not drawn)	-1	0	-1	1	1	37	.	.
CC(C)NC(=O)N(C)C[C@@H]1Oc2c(NC(=O)Nc3cccc4ccccc34)cccc2C(=O)N([C@@H](C)CO)C[C@H]1C	.	0	.	.	.	.	.	.
CC[C@@]12C(=O)N(c3ccc(OC)cc3)C(=O)N1[C@H](c1ccc(Cl)cc1)[C@@H]1C(=O)N(C3CCCCC3)C(=O)[C@@H]12	0	14	3	-3	16*	0	7	-1
COc1ccccc1-c1ccccc1C1=CC(=O)CC(C)(C)C1=O	.	.	0	.	14*	.	3	1
Cc1cccc(NC(=O)CSc2nnnn2-c2ccc3c(c2)OCCO3)n1	-2	-5	-6	0	15*	0	1	1
OCCOCCn1c(C(CO)Nc2nc(-c3ccccc3Br)cs2)nc2ccccc21 (stereo not drawn)	1	5	4	-2	14*	2	4	5
Cc1ccc(-c2n[nH]c(=S)n2/N=C/c2ccc(C)o2)cc1	0	-2	0	3	-3	1	.	.
COc1ccc(CCNC(=O)CC2SC(=NCc3ccccc3)NC2=O)cc1 (stereo not drawn)	-2	-1	1	-2	15*	0	-2	-6
CC1(C)Cc2c(cnn2-c2ccccc2)C(NC(=O)CCCN2CCCCC2=O)C1 (stereo not drawn)	6	1	-1	4	16*	0	1	0
CC1=NC(C(F)(F)F)(C(F)(F)F)C2=C(CC(C)(C)CC2=O)N1Cc1ccco1	0	3	-8	-1	14*	1	6	3
CC1CN(S(=O)(=O)c2cccc(C(=O)OC(C)C(=O)NC3CCCCC3C)c2)CC(C)O1 (stereo not drawn)	0	-1	-1	-1	8	3	.	.
SMILES	CAL PDZ FP-1	ARNT TACC3 PPI	DDE Tn6 FP inh	CAL PDZ FP-2	Tn7 DDE FP	GRK2 aptamer HTS	DDE Tn7 confirm	Tn7 DDE ctr
CC1Sc2ccc(S(=O)(=O)CCC(=O)Nc3ccccn3)cc2NC1=O (stereo not drawn)	0	-2	1	.	-2	0	.	.
CC(C)NC(=O)N[C@@H]1CC[C@H](CC(=O)O)O[C@@H]1CO	.	7	.	.	.	.	.	.
O=C(N/N=C/c1sc(=O)[nH]c1-[n+]1ccc2ccccc2c1)c1ccccc1[O-]	-2	11	-5	0	20*	1	4	2
CC1(C)CC2(CC(C)(C(=O)CSc3nc4ccccc4s3)OC2=O)C(=O)O1 (stereo not drawn)	-2	-8	-2	-2	18*	2	1	-10
CCCCNc1ccc2c3c(cccc13)C(=O)N(CCCC)C2=O	0	-55	14	7	47*	.	7	19*
CCCN1C(=O)c2cccc3c(N4CCCCC4)ccc(c23)C1=O	-2	-57	4	-1	16*	3	5	3
COC(=O)[C@@H]1N=C(c2ccc(OC)cc2)O[C@]12C(=O)N(Cc1cn(-c3ccccc3)nn1)c1cccc(Cl)c12	.	.	2	.	6	.	.	.
O=C(O)/C=C/C(=O)Nc1ccc(Oc2ccc(NC(=O)/C=C/C(=O)O)cc2)cc1	.	.	.	.	.	8	.	.
COCCN1CCCC(CNCc2cn(C)nc2-c2ccc(Oc3ccccc3)cc2)C1 (stereo not drawn)	0	11	2	.	15*	0	-3	-6
O=C(Nc1nccs1)c1nc[nH]c1C(=O)NCc1ccccc1	-1	29	4	1	7	0	.	.
O=Cc1ccc(-c2ccccc2C(=O)O)o1	.	.	-1	-7	2	5	.	.
O=c1ccc(-c2ccc(S(=O)(=O)N3CCCCC3)o2)n[nH]1	0	9	6	.	14*	2	-1	0
Cc1noc(C)c1COc1ccc(C(=O)OCC(=O)NCc2ccccc2Cl)cc1	-1	-4	6	-1	4	4	.	.
C[C@@H]1CN([C@H](C)CO)C(=O)c2cc(NS(=O)(=O)c3ccc(F)cc3)ccc2O[C@H]1CN(C)C(=O)Nc1ccc(F)cc1	.	-9	.	.	.	.	.	.
CN(C)S(=O)(=O)N1CCC(Oc2ccc(C(=O)N3C[C@@H]4CCC[C@H]3C4)cc2)CC1	-3	-2	9	-3	14*	2	4	-3
CCOC(=O)N1CCN(c2c(NCc3cccs3)c(=O)c2=O)CC1	-1	3	9	.	7	3	.	.
